ChEMBL document CHEMBL1123812, “Pyrroloisoquinoline antidepressants. 2. In-depth exploration of structure-activity relationships” (J Med Chem, 1987)
pKi: −log10 of the molar value. The source made the active and inactive calls.

Experiments:
[1] = species: Mus musculus; experiment: Antagonism of tetrabenazine (TBZ)-induced depression in mice measured for ptosis; type: functional; details: Mus musculus; read-out: ED50
Summary of the method: (§1)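 Nonfasted male Swiss Webster mice, 18–24 g, ten per dose level and in saline controls. Test compound given ip 30 min before tetrabenazine 32 mg/kg ip; dose expressed as free base. Motor activity and ptosis scored. Control response ≤90% corrected by Abbott's formula.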

[2] = species: Mus musculus; experiment: Antagonism of tetrabenazine (TBZ)-induced depression measured in mice by motor activity; type: functional; details: Mus musculus; read-out: ED50; summary of the method: as §1
[3] = species: Mus musculus; experiment: Gross behavioral effects ascertained in mice; W/C indicates weak stimulant or depressant activity of little significance/ overt convulsant; type: functional, organism-based
Summary of the method: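 Male Swiss Webster albino mice, 18–24 g, three per dose, given ip 1, 3, 10, 30, 100 and 300 mg/kg. Gross behaviour observed and held 4 days. Estimated LD50 range from lethality count on day 4. Scored as weak stimulant/depressant, significant stimulant, significant depressant or overt convulsant.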

[4] = molecular target: Sodium-dependent dopamine transporter (Rattus norvegicus, UniProt P23977); experiment: Inhibition of the uptake of tritiated dopamine (DA) in rat synaptosomes; type: subcellular, Brain
[5] = molecular target: Norepinephrine transporter (Rattus norvegicus, UniProt Q9WTR4); experiment: Inhibition of uptake of tritiated norepinephrine (NE) in rat synaptosomes; type: subcellular, Brain
[6] = test system: Mus musculus; experiment: (§2) Ability to antagonise intraperitoneal dose; inactive (<10% antagonism) at 30 mgjkg is represented as I-30.; type: functional, organism-based; summary of the method: as §1
[7] = test system: Mus musculus; experiment: as §2; type: functional, organism-based; summary of the method: as §1; remark: listed apart in the source
[8] = species: Mus musculus; experiment: Gross behavioral effects ascertained in mice; W indicates weak stimulant or depressant activity of little significance.; type: functional, organism-based
Summary of the method: (§3)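 Male Swiss Webster mice, 18–24 g, three per dose, given ip doses of 1, 3, 10, 30, 100 and 300 mg/kg. Observed for gross behavior and held for 4 days. Scored as weak (W), stimulant (S), depressant (D) or convulsant (C).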

[9] = molecular target: Sodium-dependent dopamine transporter (Rattus norvegicus) (UniProt P23977); experiment: Ability to inhibit the uptake of [3H]dopamine (DA) 0.1 uM concentration at rat brain synaptosomes; type: functional, subcellular
Summary of the method: (§4)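 Male Wistar rat brain synaptosomes (P2 fraction): hypothalamus for NE, striatum for DA, cerebral cortex for 5-HT. Buffer is Tris- or HEPES-buffered salt medium with glucose, ascorbate and nialamide, pH 7.4 at 37 °C. Preincubated 10 min at 37 °C with compound. Uptake started with [3H]NE 100–300 nM, [3H]DA 50–300 nM or [3H]5-HT 100–200 nM, incubated 3 min (DA) or 6–10 min (NE, 5-HT). Blanks held on ice. Filtered, counted by scintillation.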

[10] = molecular target: Norepinephrine transporter (Rattus norvegicus) (UniProt Q9WTR4); experiment: Ability to inhibit the uptake of [3H]norepinephrine (NE) 0.1 uM concentration at rat brain synaptosomes; type: functional, subcellular; summary of the method: as §4
[11] = molecular target: Sodium-dependent serotonin transporter (Rattus norvegicus) (UniProt P31652); experiment: Ability to inhibit the uptake of [3H]- serotonin(5-HT) 0.1 uM concentration at rat brain synaptosomes; type: functional, subcellular; summary of the method: as §4
[12] = molecular target: Serotonin 2 (5-HT2) receptor (Rattus norvegicus, UniProt P30994+P08909+P14842); experiment: Binding affinity towards 5-hydroxytryptamine 2 receptor; type: protein assay
[13] = molecular target: D(1A) dopamine receptor (Rattus norvegicus, UniProt P18901); experiment: Binding affinity towards Dopamine receptor D1
[14] = molecular target: D(2) dopamine receptor (Rattus norvegicus, UniProt P61169); experiment: Binding affinity towards Dopamine receptor D2
[15] = molecular target: Muscarinic acetylcholine receptor (Rattus norvegicus) (UniProt P08482+P08483+P08485+P08911+P10980); experiment: Binding affinity towards Muscarinic acetylcholine receptor at 1.0 uM concentration; type: protein assay
[16] = molecular target: Serotonin 1 (5-HT1) receptor (Rattus norvegicus) (UniProt P28564+P30940+P19327+P28565); experiment: Binding affinity towards serotonin S1 receptor at 1.0 uM; type: protein assay
Summary of the method: (§5)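 Rat brain crude synaptic membranes in 20 mM NaHEPES pH 7.5. Ligands: α1 cortex […] 0.4 nM, nonspecific with (-)-NE 100 μM, 30 min at 25 °C. […] D2 striatum [3H]spiperone 0.05 nM with (+)-butaclamol 1 μM, 45 min at 37 °C. S1 cortex [3H]5-HT 1 nM plus glutathione and MgCl2, with 5-HT 10 μM, 20 min at 37 °C. […] Samples filtered on GF/B and counted.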

[17] = molecular target: T1, Adrenergic receptor alpha-1 (Rattus norvegicus, UniProt P15823+P23944+P43140); experiment: Binding affinity towards alpha-1 adrenergic receptor; type: protein assay
T1 sequence (P15823 whole entry): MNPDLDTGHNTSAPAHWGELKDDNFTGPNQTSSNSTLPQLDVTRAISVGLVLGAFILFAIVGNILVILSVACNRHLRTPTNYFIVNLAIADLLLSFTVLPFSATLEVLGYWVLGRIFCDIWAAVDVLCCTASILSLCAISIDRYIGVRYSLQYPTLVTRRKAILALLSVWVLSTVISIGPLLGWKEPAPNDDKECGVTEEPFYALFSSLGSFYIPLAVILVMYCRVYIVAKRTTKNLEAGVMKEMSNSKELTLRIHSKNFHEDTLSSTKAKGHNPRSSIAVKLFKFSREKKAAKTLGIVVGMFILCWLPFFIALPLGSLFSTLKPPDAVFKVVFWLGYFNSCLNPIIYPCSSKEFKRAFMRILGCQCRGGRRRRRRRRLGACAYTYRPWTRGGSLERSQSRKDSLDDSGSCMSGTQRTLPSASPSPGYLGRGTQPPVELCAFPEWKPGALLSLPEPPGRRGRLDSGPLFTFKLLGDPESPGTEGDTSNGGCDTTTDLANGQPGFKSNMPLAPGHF
T1 sequence (P23944 whole entry): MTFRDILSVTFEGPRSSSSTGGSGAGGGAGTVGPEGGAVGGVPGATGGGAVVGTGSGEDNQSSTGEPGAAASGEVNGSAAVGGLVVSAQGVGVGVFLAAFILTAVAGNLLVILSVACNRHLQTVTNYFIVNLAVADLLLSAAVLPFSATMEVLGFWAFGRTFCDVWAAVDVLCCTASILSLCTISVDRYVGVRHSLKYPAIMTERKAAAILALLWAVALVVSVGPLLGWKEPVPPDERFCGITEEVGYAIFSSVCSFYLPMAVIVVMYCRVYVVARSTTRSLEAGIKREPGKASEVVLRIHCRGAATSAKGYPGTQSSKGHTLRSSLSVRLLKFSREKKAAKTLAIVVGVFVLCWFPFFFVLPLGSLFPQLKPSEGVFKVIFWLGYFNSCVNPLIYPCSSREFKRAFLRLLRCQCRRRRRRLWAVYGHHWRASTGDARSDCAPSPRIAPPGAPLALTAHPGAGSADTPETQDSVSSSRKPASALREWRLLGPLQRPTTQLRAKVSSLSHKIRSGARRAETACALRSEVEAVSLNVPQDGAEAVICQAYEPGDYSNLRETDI
T1 sequence (P43140 whole entry): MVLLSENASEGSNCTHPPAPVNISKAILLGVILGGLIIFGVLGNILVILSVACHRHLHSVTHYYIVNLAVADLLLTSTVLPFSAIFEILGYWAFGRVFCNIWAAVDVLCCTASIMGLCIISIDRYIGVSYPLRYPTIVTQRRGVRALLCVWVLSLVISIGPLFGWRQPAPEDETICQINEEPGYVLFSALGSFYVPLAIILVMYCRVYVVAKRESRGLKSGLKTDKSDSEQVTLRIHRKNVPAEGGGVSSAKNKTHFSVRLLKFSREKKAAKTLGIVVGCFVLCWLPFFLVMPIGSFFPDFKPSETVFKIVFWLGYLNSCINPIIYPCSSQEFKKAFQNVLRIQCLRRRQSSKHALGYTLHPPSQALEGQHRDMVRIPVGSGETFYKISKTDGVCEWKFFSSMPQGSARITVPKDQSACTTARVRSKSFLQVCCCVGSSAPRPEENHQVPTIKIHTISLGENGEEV

[18] = molecular target: Adrenergic receptor alpha-2 (Rattus norvegicus) (UniProt P22086+P19328+P22909); experiment: Binding affinity towards alpha-2 adrenergic receptor at 1.0 uM concentration; type: protein assay
[19] = test system: Mus musculus; experiment: Ability to antagonise intraperitoneal dose; inactive (<10% antagonism) at 30 mg/kg is represented as I-30.; type: functional, organism-based; set-up: dose 30 mg/kg; summary of the method: as §1
[20] = test system: Mus musculus; experiment: Ability to antagonise intraperitoneal administration; weakly active (>=10% and <=30% antagonism) at 30 mg/kg is represented as >30; type: functional; details: ip; summary of the method: as §1
[21] = species: Rattus norvegicus; experiment: Ability to inhibit the uptake of tritiated norepinephrine (NE) at 0.1 uM concentration; type: functional; summary of the method: as §4
[22] = molecular target: Sodium-dependent serotonin transporter (Rattus norvegicus) (UniProt P31652); experiment: Inhibition of tritiated serotonin(5-HT) uptake at 0.1 uM concentration; type: functional; summary of the method: as §4
[23] = species: Mus musculus; experiment: Gross behavioral effects ascertained in mice; C indicates overt convulsant; type: functional, organism-based; summary of the method: as §3
[24] = molecular target: D(2) dopamine receptor (Rattus norvegicus) (UniProt P61169); experiment: Binding affinity towards dopamine receptor D2 at 1.0 uM concentration; summary of the method: as §5
[25] = molecular target: Sodium-dependent dopamine transporter (Rattus norvegicus) (UniProt P23977); experiment: Inhibition of tritiated dopamine (DA) uptake at 0.1 uM concentration; type: functional; summary of the method: as §4
[26] = species: Rattus norvegicus; experiment: Ability to inhibit the uptake of tritiated dopamine (DA) 1 uM concentration; type: functional
Summary of the method: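 Rat brain synaptosomal [3H]dopamine uptake: striatal P2 fraction, test compound at 1.00 μM. Preincubated at 37 °C, then 50–300 nM [3H]DA for 3 min. Blanks on ice. Filtration and scintillation counting; percent inhibition of control uptake.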

Sodium-dependent dopamine transporter, sequence (P23977 whole entry): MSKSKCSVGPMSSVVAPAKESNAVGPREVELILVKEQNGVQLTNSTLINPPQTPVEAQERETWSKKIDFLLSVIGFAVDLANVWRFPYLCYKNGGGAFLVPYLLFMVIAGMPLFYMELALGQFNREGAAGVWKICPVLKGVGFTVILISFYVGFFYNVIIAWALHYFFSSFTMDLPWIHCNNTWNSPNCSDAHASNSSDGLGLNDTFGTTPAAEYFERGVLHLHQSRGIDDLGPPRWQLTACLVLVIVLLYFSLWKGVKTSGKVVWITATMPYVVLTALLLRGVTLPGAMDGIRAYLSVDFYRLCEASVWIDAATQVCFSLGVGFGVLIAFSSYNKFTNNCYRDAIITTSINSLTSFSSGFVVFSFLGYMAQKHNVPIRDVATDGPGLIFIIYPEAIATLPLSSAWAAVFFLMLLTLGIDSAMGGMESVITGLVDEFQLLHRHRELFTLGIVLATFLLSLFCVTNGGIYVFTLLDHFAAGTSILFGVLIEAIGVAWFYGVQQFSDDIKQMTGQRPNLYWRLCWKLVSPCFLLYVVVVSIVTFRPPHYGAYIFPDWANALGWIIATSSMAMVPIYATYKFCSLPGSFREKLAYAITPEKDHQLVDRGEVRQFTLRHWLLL
D(1A) dopamine receptor, sequence (P18901 whole entry): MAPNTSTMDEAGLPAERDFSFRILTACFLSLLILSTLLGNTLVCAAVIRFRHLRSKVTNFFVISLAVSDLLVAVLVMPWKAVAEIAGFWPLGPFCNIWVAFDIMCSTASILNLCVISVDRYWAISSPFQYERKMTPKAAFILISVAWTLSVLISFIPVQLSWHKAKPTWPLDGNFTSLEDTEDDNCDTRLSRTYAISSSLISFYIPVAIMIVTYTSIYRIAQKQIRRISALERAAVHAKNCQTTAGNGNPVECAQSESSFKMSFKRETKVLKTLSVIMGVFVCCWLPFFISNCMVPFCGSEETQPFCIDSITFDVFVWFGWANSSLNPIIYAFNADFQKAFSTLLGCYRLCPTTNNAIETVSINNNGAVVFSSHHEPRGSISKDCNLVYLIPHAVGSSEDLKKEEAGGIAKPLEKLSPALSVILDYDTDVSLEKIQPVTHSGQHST
Sodium-dependent serotonin transporter (Rattus norvegicus), sequence (P31652 whole entry): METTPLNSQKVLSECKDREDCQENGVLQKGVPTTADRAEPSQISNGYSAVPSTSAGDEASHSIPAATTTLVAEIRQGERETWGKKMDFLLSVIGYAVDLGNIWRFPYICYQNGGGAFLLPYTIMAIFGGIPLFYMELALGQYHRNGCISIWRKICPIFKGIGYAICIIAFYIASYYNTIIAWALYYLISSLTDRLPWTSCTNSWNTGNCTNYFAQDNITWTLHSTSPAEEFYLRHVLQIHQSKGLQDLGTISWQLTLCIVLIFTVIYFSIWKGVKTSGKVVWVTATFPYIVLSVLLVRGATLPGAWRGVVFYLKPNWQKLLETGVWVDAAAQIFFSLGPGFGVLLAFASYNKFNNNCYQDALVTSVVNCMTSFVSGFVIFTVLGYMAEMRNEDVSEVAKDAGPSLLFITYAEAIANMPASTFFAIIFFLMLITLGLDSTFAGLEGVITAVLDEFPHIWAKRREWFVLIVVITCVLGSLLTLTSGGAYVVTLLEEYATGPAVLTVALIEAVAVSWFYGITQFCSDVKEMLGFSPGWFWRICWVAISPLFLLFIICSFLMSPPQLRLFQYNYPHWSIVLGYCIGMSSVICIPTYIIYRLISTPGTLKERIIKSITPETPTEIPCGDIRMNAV
Sodium-dependent dopamine transporter (Rattus norvegicus), sequence (P23977 whole entry): as the sequence (P23977 whole entry) above
Norepinephrine transporter, sequence (Q9WTR4 whole entry): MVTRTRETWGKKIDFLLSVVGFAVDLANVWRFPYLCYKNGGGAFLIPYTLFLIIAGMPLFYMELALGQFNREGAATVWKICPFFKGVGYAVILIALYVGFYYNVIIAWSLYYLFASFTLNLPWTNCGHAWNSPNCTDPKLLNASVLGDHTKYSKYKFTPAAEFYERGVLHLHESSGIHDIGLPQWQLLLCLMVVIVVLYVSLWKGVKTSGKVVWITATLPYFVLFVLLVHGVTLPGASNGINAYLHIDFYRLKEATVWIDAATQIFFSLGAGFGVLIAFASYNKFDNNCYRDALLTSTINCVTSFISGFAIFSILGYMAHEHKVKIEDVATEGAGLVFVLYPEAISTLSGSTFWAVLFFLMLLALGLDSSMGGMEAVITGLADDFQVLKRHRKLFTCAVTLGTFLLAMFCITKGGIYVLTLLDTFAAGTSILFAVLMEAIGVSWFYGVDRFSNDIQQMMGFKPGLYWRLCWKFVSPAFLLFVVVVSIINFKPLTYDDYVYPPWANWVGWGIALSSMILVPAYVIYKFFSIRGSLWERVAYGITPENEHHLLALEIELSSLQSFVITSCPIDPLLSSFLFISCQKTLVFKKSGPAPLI
Norepinephrine transporter (Rattus norvegicus), sequence (Q9WTR4 as listed by the source): as the sequence (Q9WTR4 whole entry) above
D(2) dopamine receptor, sequence (P61169 whole entry): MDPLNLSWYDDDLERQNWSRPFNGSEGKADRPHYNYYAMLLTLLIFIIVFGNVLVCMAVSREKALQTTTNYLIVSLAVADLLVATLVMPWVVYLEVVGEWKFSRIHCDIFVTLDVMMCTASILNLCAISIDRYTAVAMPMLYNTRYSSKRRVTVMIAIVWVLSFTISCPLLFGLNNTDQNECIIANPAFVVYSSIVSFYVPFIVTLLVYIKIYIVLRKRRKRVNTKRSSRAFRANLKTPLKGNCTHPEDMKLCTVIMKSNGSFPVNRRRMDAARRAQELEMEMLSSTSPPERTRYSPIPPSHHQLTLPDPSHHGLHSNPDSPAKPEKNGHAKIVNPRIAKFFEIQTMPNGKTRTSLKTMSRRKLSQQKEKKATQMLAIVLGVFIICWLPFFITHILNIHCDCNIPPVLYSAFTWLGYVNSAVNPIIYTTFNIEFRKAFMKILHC
D(2) dopamine receptor (Rattus norvegicus), sequence (P61169 whole entry): as above

C[C@@]12CCCN1C[C@H](c1ccccc1)c1ccccc12
ED50 [1]: 3.8 mg/kg
ED50 [2]: 9.2 mg/kg
behavior [3]: Weak/Overt convulsant
pKi [4]: 7.40
pKi [5]: 7.62

c1ccc([C@@H]2CN3CC[C@@H]4CCCC[C@@]43c3ccccc32)cc1
ED50 [6]: inactive
ED50 [7]: inactive
behavior [8]: Weak
inhibition [9]: 33%
inhibition [10]: 0%
inhibition [11]: 4%

Br.Fc1ccc([C@@H]2CN3CCC[C@@H]3c3cc(F)ccc32)cc1
Ki [12]: 0.0074 µM
pKi [13]: 6.74
pKi [14]: 6.62
ED50 [1]: 0.05 mg/kg
ED50 [2]: > 30 mg/kg
behavior [8]: Partial stimulant
inhibition [15]: 0%
inhibition [16]: -6%
pKi [4]: 8.11
pKi [5]: 9.26
Ki [17]: 0.536 µM
inhibition [18]: 25%

Br.COc1cc2c(cc1OC)[C@@H]1CCCN1C[C@H]2c1ccccc1
pKi [13]: 6.34
pKi [14]: 6.40
ED50 [19]: inactive
ED50 at 30 mg/kg [20]: > 30 mg/kg
Inhibition [21]: 16%
inhibition [22]: 10%
pKi [4]: 6.97
behavior [23]: Convulsant

Br.Oc1cc2c(cc1O)[C@@H]1CCCN1C[C@H]2c1ccccc1
pKi [13]: 7.19
inhibition [24]: 19%
ED50 [1]: > 60 mg/kg
ED50 [2]: > 60 mg/kg
behavior [8]: Partial stimulant
Inhibition [21]: 35%
inhibition [22]: 0%
inhibition [25]: 22%

c1ccc2c(c1)CCN1CCC[C@@H]21
ED50 [19]: inactive
ED50 [6]: inactive
behavior [3]: Weak/Overt convulsant
Inhibition [26]: 18%
inhibition [10]: 1%
inhibition [11]: -10%

Cl.c1ccc([C@@H]2CN3CCC[C@H]3c3ccccc32)cc1
ED50 at 30 mg/kg [20]: > 30 mg/kg
pKi [4]: 6.80
